For 21 compounds, IC50 results are on record in ChEMBL document CHEMBL4033795, “Design, Synthesis, and Structure-Activity Relationship Study of 2-Oxo-3,4-dihydropyrimido[4,5- d]pyrimidines as New Colony Stimulating Factor 1 Receptor (CSF1R) Kinase Inhibitors” (J Med Chem, 2018).

pIC50: −log10 of the molar value.

Experiment [1] has as its target Macrophage colony-stimulating factor 1 receptor (Homo sapiens, UniProt P07333). Kind of experiment: Inhibition of recombinant human His-tagged CSF1R cytoplasmic domain (538 to 910 residues) expressed in baculovirus using tyr4 peptide as substrate after 1 hr by FRET-based Z'-Lyte assay. The procedure, abridged:
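Z′-Lyte FRET assay with CSF1R or EGFR and 2 μM Tyr4 peptide substrate in 1× kinase buffer. ATP was supplied as a 100 μM solution, a stock and not the final concentration. Compounds were 3-fold serially diluted in DMSO. Reaction ran 1 h at room temperature, followed by 1 h development and a stop reagent. Phospho-peptide, no-ATP and DMSO controls were included. IC50 by curve fitting; mean of at least three independent experiments.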

Experiment [2] deals with Epidermal growth factor receptor (Homo sapiens, UniProt P00533). As to the kind of experiment: Inhibition of recombinant human wild type GST-tagged EGFR cytoplasmic domain (668 to 1210 residues) expressed in baculovirus using tyr4 peptide as substrate after 1 hr by FRET-based Z'-Lyte assay.

Broadly, the pIC50 is the negative decadic logarithm of the IC50, by convention in mol/L.

Sequence of Epidermal growth factor receptor (P00533 whole entry, the tested form may be a part): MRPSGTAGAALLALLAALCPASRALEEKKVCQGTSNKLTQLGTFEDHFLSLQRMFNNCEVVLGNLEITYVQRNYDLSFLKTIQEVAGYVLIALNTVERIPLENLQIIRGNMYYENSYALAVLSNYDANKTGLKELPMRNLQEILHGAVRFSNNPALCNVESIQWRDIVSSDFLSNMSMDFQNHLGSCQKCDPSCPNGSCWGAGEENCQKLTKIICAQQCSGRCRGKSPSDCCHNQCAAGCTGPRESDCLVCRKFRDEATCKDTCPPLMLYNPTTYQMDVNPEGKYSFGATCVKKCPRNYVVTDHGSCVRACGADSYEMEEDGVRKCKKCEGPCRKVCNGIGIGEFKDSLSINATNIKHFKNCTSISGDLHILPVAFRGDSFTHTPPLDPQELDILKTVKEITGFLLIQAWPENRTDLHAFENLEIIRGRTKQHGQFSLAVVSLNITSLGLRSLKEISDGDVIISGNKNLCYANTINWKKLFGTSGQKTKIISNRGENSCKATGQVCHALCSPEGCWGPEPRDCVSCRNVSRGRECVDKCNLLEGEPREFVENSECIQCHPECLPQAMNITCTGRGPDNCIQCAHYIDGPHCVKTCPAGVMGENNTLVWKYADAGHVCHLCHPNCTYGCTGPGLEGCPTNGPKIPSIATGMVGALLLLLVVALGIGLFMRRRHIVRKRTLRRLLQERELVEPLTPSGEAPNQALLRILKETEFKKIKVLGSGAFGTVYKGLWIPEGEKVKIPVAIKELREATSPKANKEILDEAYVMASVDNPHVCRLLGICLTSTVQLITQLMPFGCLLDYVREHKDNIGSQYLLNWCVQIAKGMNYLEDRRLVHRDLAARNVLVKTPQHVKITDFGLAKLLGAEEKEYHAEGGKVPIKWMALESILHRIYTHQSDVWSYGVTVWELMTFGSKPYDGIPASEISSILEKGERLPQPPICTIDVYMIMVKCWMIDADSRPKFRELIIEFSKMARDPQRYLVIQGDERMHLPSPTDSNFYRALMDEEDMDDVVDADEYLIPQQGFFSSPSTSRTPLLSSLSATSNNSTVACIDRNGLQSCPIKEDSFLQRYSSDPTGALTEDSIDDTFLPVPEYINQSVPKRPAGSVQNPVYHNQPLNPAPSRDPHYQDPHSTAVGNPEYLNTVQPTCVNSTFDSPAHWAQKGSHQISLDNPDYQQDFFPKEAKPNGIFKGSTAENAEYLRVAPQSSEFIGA
Sequence of Macrophage colony-stimulating factor 1 receptor (P07333 whole entry, the tested form may be a part): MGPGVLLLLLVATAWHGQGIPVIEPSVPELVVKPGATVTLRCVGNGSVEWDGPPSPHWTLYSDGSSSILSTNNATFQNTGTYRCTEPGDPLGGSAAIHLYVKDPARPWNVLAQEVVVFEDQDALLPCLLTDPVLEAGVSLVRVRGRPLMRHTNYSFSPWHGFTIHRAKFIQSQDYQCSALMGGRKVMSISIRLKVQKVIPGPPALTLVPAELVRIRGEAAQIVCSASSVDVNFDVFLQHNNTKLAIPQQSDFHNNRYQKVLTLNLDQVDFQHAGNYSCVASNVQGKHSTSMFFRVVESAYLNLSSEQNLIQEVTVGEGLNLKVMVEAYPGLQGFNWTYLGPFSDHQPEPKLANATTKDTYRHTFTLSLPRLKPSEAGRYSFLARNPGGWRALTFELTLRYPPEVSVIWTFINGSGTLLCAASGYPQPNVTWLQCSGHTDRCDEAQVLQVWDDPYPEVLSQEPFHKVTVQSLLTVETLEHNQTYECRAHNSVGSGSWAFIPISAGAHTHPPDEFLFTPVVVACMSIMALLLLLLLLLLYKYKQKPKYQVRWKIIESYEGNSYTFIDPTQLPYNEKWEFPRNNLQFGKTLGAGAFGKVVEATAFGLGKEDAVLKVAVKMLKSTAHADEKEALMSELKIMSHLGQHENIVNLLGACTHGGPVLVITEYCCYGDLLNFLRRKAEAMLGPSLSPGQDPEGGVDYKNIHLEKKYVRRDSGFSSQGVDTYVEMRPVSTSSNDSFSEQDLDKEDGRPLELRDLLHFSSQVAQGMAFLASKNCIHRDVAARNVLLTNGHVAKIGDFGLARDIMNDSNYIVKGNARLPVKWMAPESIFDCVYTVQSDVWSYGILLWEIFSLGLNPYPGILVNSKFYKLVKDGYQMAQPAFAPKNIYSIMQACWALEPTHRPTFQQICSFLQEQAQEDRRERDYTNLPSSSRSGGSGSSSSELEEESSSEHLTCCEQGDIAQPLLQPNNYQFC

Take `Cc1cc(Nc2ncc3c(n2)N([C@H]2CCN(C(=O)CC(C)C)C2)C(=O)N(c2ccccc2Cl)C3)ccc1N1CCN(C)CC1`: the figures for the pIC50 in experiment [1] and in experiment [2] were 7.99 and 7.65, respectively. For `CCC(=O)N1CC[C@H](N2C(=O)N(c3ccccc3OC)Cc3cnc(Nc4ccc(N5CCN(C)CC5)c(C)c4)nc32)C1`, the negative-log IC50 (pIC50) was 8.29 in experiment [1] and 7.56 in experiment [2]. For `CCC(=O)N1CC[C@H](N2C(=O)N(c3cccc(C)c3)Cc3cnc(Nc4ccc(N5CCN(C)CC5)c(C)c4)nc32)C1` the same measures were 7.79 and 6.44. For the compound `CCC(=O)N1CC[C@H](N2C(=O)N(c3cc(OC)ccc3F)Cc3cnc(Nc4ccc(N5C[C@@H](C)N(C)[C@@H](C)C5)c(C)c4)nc32)C1`, the pIC50 was 8.11 in experiment [1] and 6.05 in experiment [2]. For `CCC(=O)N1CC[C@H](N2C(=O)N(c3cc(OC)ccc3F)Cc3cnc(Nc4ccc(N5CCN(C)CC5)c(Cl)c4)nc32)C1` the same measures were 7.83 and 5.92.

Consider `CCC(=O)N1CC[C@@H](N2C(=O)N(c3ccccc3Cl)Cc3cnc(Nc4ccc(N5CCN(C)CC5)c(C)c4)nc32)C1`, for which the figures for the pIC50 in experiment [1] and in experiment [2] were 7.68 and 7.63, respectively. As to `Cc1cc(Nc2ncc3c(n2)N([C@H]2CCN(C(=O)C4CC4)C2)C(=O)N(c2ccccc2Cl)C3)ccc1N1CCN(C)CC1`, the pIC50 in experiment [1] was 7.68; in experiment [2], 7.54. For `CCC(=O)N1CC[C@H](N2C(=O)N(c3cc(OC)ccc3F)Cc3cnc(Nc4ccc(N5CCN(C6COC6)CC5)c(C)c4)nc32)C1` the same measures were 8.47 and 6.52.

In the case of `CCC(=O)N1CC[C@H](N2C(=O)N(c3ccccc3F)Cc3cnc(Nc4ccc(N5CCN(C)CC5)c(C)c4)nc32)C1`, the results for the pIC50 in experiment [1] and in experiment [2] were 8.28 and 7.75, respectively. For the compound `CCC(=O)N1CC[C@H](N2C(=O)N(c3ccc(F)cc3)Cc3cnc(Nc4ccc(N5CCN(C)CC5)c(C)c4)nc32)C1`, the pIC50 in experiment [1] was 7.74; in experiment [2] it was 7.15.

`CCC(=O)N1CC[C@H](N2C(=O)N(c3cc(OC)ccc3F)Cc3cnc(Nc4ccc(N5CCN(C)CC5)cc4OC)nc32)C1`: the results for the pIC50 in experiment [1] and in experiment [2] were 7.52 and 5.80, respectively.

For `CCC(=O)N1CC[C@H](N2C(=O)N(c3ccccc3Cl)Cc3cnc(Nc4ccc(N5CCN(C)CC5)c(C)c4)nc32)C1`, the pIC50 in experiment [1] is 8.30; in experiment [2], 7.80. Consider `Cc1cc(Nc2ncc3c(n2)N([C@H]2CCN(C(=O)CN(C)C)C2)C(=O)N(c2ccccc2Cl)C3)ccc1N1CCN(C)CC1`, for which the pIC50 is 7.64 in experiment [1] and 7.58 in experiment [2]. In the case of `CCC(=O)N1CC[C@H](N2C(=O)N(c3cc(OC)ccc3F)Cc3cnc(Nc4ccc(N5CCN(C(C)=O)CC5)c(C)c4)nc32)C1`, the values for the pIC50 in experiment [1] and in experiment [2] were 7.59 and 6.83, respectively. For `CCCC(=O)N1CC[C@H](N2C(=O)N(c3ccccc3Cl)Cc3cnc(Nc4ccc(N5CCN(C)CC5)c(C)c4)nc32)C1` the same measures were 8.00 and 7.54.

As to `CCC(=O)N1CC[C@H](N2C(=O)N(c3cc(OC)ccc3F)Cc3cnc(Nc4ccc(N5CCOCC5)c(C)c4)nc32)C1`, the figures for the pIC50 in experiment [1] and in experiment [2] were 7.60 and 6.20, respectively.

Consider `Cc1cc(Nc2ncc3c(n2)N([C@H]2CCN(C(=O)C4CCCCC4)C2)C(=O)N(c2ccccc2Cl)C3)ccc1N1CCN(C)CC1`, for which the pIC50 in experiment [1] was 7.51; in experiment [2], 7.60.

Take `CCC(=O)N1CC[C@H](N2C(=O)N(c3cc(OC)ccc3F)Cc3cnc(Nc4ccc(N5CCN(C)CC5)cc4)nc32)C1`: the figures for the pIC50 in experiment [1] and in experiment [2] were 7.87 and 5.96, respectively. Turning to `CCC(=O)N1CC[C@H](N2C(=O)N(c3cc(OC)ccc3F)Cc3cnc(Nc4ccc(N(C)CCN(C)C)c(C)c4)nc32)C1`, the pIC50 in experiment [1] was 7.99; in experiment [2] it was 5.89.

As for `CCC(=O)N1CC[C@H](N2C(=O)N(c3cccc(OC(F)(F)F)c3)Cc3cnc(Nc4ccc(N5CCN(C)CC5)c(C)c4)nc32)C1`, the pIC50 in experiment [1] was 6.82; in experiment [2], 6.05. As to `FC(F)(F)c1ccc(CNc2ccc(Cc3c[nH]c4ncc(Cl)cc34)cn2)cn1` [PEXIDARTINIB], the pIC50 in experiment [2] is under 5.00.
